Compounds with a hit are over-represented: about 1.1% of the library has one in this group of screens.
PglD DTNB = PglD (C. jejuni) enzyme inhibition; purified PglD enzyme, DTNB colorimetric CoA detection; inhibition, % at 12.5 µM; 0.098% of 360,000 active; in the data active = inhibition above about 16%, passing the limit was not always enough; inconclusive = no clear call, values can overlap the other calls
miR-122 sensor = miR-122 inhibition in Huh7 cells. Huh7 miR-122 Renilla luciferase sensor, 48 h; neutral wells = 0, positive control = 100. activation (reporter increase), % at 12.5 µM. 0.3% of 340,000 active;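 active = mean replicate activation score at least 90 and every replicate individually at or above 90; inconclusive = only one of the two criteria met; inactive = neither criterion met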;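 note: higher luciferase means less miR-122 activity so hits act as miR-122 inhibitors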
CAL PDZ FP-1 = blocks peptide binding to the human CAL PDZ domain | Q9HD26 | 0.92% of 300,000 active | inhibition, % at 24.9 µM | purified CAL PDZ, TMR-peptide fluorescence polarization, 1 h;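 active = mean inhibition of at least 30% with at least half of replicates also reaching 30%; inconclusive = no clear call, values can overlap the other calls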;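 note: 0% = DMSO neutral control and 100% = excess unlabeled competitor peptide PRC23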
CAL PDZ FP-2 = inhibitors of human CAL PDZ peptide binding | Q9HD26 | purified CAL PDZ, TMR-peptide fluorescence polarization, 1 h | inhibition, % at 20 µM | 0.02% of 330,000 active;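 active = highest replicate inhibition of at least 40%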;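 note: plate controls were DMSO neutral control wells for no effect and unlabeled competitor peptide control wells for full effect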
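Test system: tagged CAL PDZ domain / Buffer or medium: sodium phosphate/NaCl buffer pH 7.4 with TCEP, IgG, Thesit / Reagent: TMR-labelled reporter peptide T*-PRC34 bound in PDZ groove / Compound dosing: single point, 20 µM / Schedule: 1 h incubation at room temperature before polarization reading / Technique: fluorescence polarization (mP) / Benchmarks: unlabelled peptide, DMSO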
Cneo AK release = Cryptococcus neoformans lysis via adenylate kinase release; C. neoformans lysis, adenylate kinase release luminescence, 4 h; normalised: neutral wells 0, clomiphene wells 100; lysis activity, % at 15 µM; 0.2% of 360,000 active;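 active = mean lysis activity across replicates of at least 80%, whatever share of replicates individually reach that level; inactive = mean lysis activity below 80%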
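Test system: log-phase Cryptococcus neoformans yeast cells. Input: 5 × 10^6 yeast cells/mL. Medium: fresh YPD growth medium. Doses: single dose. Incubation: static 4 h at 37 °C with compound, 1 h detection. Measured by: luminescent adenylate kinase detection reagent. Read-out: signal increase indicating cell lysis. Benchmarks: Clomiphene.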
* marks the source's active call; other numbers are inactive results; ? = inconclusive; . = no result given; + = active, no number; [ ] = another dose, or the depositor's remark.

SMILES	PglD DTNB	miR-122 sensor	CAL PDZ FP-1	CAL PDZ FP-2	Cneo AK release
C[C@H](CO)N1C[C@H](C)[C@H](CN(C)S(=O)(=O)c2ccc(F)cc2)Oc2ccc(NS(=O)(=O)c3ccc(Cl)cc3)cc2C1=O	2	35[16.7 µM]	.	.	102*
Cc1ccc(S(=O)(=O)N2[C@@H](c3ccc(Br)cc3)C(C(=O)O)=C[C@H]2C(C)(C)C)cc1	2	6	2	0	0
O=C(COc1ccc2c(c1)C(=O)CC1(CCCCC1)O2)NCc1ccccn1	3	-3	-6	.	1
O=C1COc2cccnc2N1	0	-3	-2	-3	0
C[C@H](CO)N1C[C@H](C)[C@H](CN(C)C(=O)c2ccccn2)Oc2ncc(-c3ccccc3)cc2C1=O	2	16[16.7 µM]	.	.	81*
CN(C)C(=O)c1ccc(-c2ccc([C@@H]3[C@@H](CO)N4CCCCN(CCC(F)(F)F)C[C@@H]34)cc2)cc1	-6	3[16.7 µM]	.	.	5
C[C@@H]1CCCCO[C@@H](CN(C)Cc2ccc(Cl)c(Cl)c2)[C@H](C)CN([C@@H](C)CO)C(=O)c2cc(NC(=O)Nc3ccc(C(F)(F)F)cc3)ccc2O1	0	3[16.7 µM]	.	.	1
COc1ccc(Br)c(C(=O)Nc2ccc(F)cc2)c1	.	.	40*	-1	.
COc1ccccc1/C=C/C=N/NC(=O)c1cc(-c2ccc(C)o2)[nH]n1	.	4	62*	-4	.
CN(C(=O)COC(=O)CCC(=O)c1ccccc1)c1c(N)n(Cc2ccccc2)c(=O)[nH]c1=O	.	.	-3	-2	.
Cc1cc2oc(C(=O)Nc3ccc(S(=O)(=O)Nc4ncccn4)cc3)cc(=O)c2cc1Cl	5	-3	90*	-1	-3
CCOC(=O)c1cc(S(=O)(=O)Nc2cccc(OC)c2)cn1C	-1	132*	8	-1	-1
O=S(=O)(NCc1ccco1)c1ccc2ccccc2c1	1	95*	-7	-2	1
O=C1CSCC(=O)N1Cc1ccc(Cl)c(Cl)c1	6	-2	43*	.	-1
CCCN(C)C[C@H]1Oc2cc(C#Cc3ccccc3F)ccc2S(=O)(=O)N([C@@H](C)CO)C[C@H]1C	5	5[16.7 µM]	.	.	-2
Cc1cc(C)cc(C(O)c2ncc(-c3ccccc3C)[nH]2)c1 (stereo unspecified)	-1	.	.	.	2
COc1ccc(S(=O)(=O)N[C@@H]2C=C[C@@H](CC(=O)NCc3ccccc3F)O[C@H]2CO)cc1	-4	.	.	.	4
O=C(COC(=O)c1ccccc1O)Nc1cccc(S(=O)(=O)NC2=NCCCCC2)c1	1	8	35*	-2	1
O=C1COc2ccc(S(=O)(=O)Nc3ccc(F)cc3)cc2N1	1	112*	8	0	0
Cc1noc(C)c1NC(=O)Nc1ccc2c(c1)CC(=O)N([C@H](C)CO)C[C@@H](C)[C@H](CN(C)C(=O)Nc1ccc3c(c1)OCO3)O2	-1	-2[16.7 µM]	.	.	0
CO[C@H]1CN(C)C(=O)c2cc(NS(C)(=O)=O)ccc2OC[C@@H](C)N(Cc2ccccc2)C[C@H]1C	-13	11[16.7 µM]	.	.	-3
COC(=O)/C=C/COc1ccccc1[N+](=O)[O-]	.	.	35*	1	.
CC(C)C(NC(=O)c1c(F)cccc1F)C(=O)N1CCN(S(=O)(=O)c2ccc(F)cc2)CC1 (stereo unspecified)	-2	4	.	1	1
C[C@@H]1CN([C@@H](C)CO)C(=O)Cc2cc(NC(=O)Nc3ccc4c(c3)OCO4)ccc2O[C@H]1CN(C)CC1CC1	3	-3[16.7 µM]	.	.	-3
C[C@@H]1CN([C@H](C)CO)C(=O)c2cc(C#CC(C)(C)O)cnc2O[C@H]1CN(C)C(=O)C1CCCCC1	.	5[16.7 µM]	.	.	.
SMILES	PglD DTNB	miR-122 sensor	CAL PDZ FP-1	CAL PDZ FP-2	Cneo AK release
O=C(C[C@H]1C=C[C@@H](NC(=O)Nc2ccccc2F)[C@@H](CO)O1)NCc1ccc(F)cc1	7	.	.	.	58
CCOc1ccc(CN2CCC(n3nccc3NC(=O)c3ccccc3OC)CC2)cc1	1	-9	8	-2	5
COc1ccc(-c2ncncc2-c2ccc(OC)c(OC)c2)c(O)c1	-5	.	-6	.	3
O=[N+]([O-])c1cc(-c2nc(-c3ccncc3)no2)cc([N+](=O)[O-])c1	.	-4	-4	-1	.
Cc1cc(C)c(C)c(S(=O)(=O)Nc2ccc(C(N)=O)cc2)c1C	.	.	3	0	.
COc1ccc(S(=O)(=O)N(C)C[C@H]2Oc3ccc(NC(=O)C4CCCCC4)cc3C(=O)N([C@@H](C)CO)C[C@@H]2C)cc1	-1	0[16.7 µM]	.	.	3
C[C@H](CO)N1C[C@H](C)[C@@H](CN(C)C(=O)CN(C)C)Oc2cc(-c3ccc(C#N)cc3)ccc2S1(=O)=O	1	-3[16.7 µM]	.	.	22
Cc1ccc(C(=O)N2CCC(N3CCC(C(=O)N4CCOCC4)CC3)CC2)cc1C	8	-8	74*	-1	-3
COc1ccc(/C=C2/N=C(SCC(=O)Nc3cc(C)on3)N(c3ccccc3)C2=O)cc1	4	-9	-2	0	34
Cc1ccc(S(=O)(=O)N2CCN(C(=O)N3CCCC3)CC2)cc1	2	-4	1	-3	-3
O=C(CCc1ccc(S(=O)(=O)N2CCOCC2)cc1)N/N=C/c1ccc(O)c(O)c1O	0	-2	-2	-1	-2
C[C@@H]1CN([C@H](C)CO)C(=O)c2cccc(NC(=O)c3cnccn3)c2O[C@H]1CN(C)Cc1ccc(C(F)(F)F)cc1	1	66[16.7 µM]	.	.	2
Cc1ccc(NC(=O)c2sccc2-n2cccc2)c(Cl)c1	.	.	0	-2	.
COc1ccc(C2=Nn3c(nnc3-c3ccccc3OC)SC2)cc1OC1CCOC1 (stereo unspecified)	4	131*	0	0	-3
CCOC(=O)C1CCCN(C(=O)c2ccc3c(=O)n(Cc4ccccc4OC)c(=S)[nH]c3c2)C1 (stereo unspecified)	6	-2	32*	-1	-3
CC(C)(C)N(Cc1ccccc1)C(=O)COC(=O)c1ccc(S(=O)(=O)N2CCOCC2)cc1	2	-10	39*	0	-1
Cc1nn2c(NCCCN(C)C)c3c(nc2c1-c1ccccc1)CCCC3	.	.	+	0	.
COc1ccc2oc(=O)c(C(=O)Nc3ccccc3O)cc2c1	.	-2	78*	18	.
COc1ccc(S(=O)(=O)NCc2ccccc2)cc1	-4	113*	.	-1	0
C[C@@H]1CN([C@H](C)CO)C(=O)c2cc(C#Cc3ccccc3)cnc2O[C@H]1CN(C)CC1CCOCC1	6	-6[16.7 µM]	.	.	2
COc1cccc(C2=NOC(C(=O)Nc3ccc4c(c3)OCO4)C2)c1 (stereo unspecified)	.	.	3	-1	.
CCCCNC(=O)CCn1c(=O)c2cccn2c2ccc(F)cc21	-3	.	-7	-2	-1
CO[C@H](CN(C)Cc1ccc2c(c1)OCO2)[C@@H](C)CN(C(=O)c1ccccc1)[C@@H](C)CO	-1	.	.	.	104*

High-throughput results as filed in PubChem.
